From ChEMBL document CHEMBL4325842, “Design, synthesis, and biological evaluation of novel aminopyrimidinylisoindolines as AXL kinase inhibitors” (Bioorg Med Chem Lett, 2018)

What was measured:
[1] = target: Casein kinase I isoform epsilon (Homo sapiens) (UniProt P49674); assay: Inhibition of human CK1 epsilon at 10 uM using KRRRAL[pS]VASLPGL as substrate by [gamma-33P]-ATP assay relative to control
Summary of the method: (§1)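 Commercial kinase panel screen at a single concentration of 10 μM. % inhibition was calculated as 100 minus % activity.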

[2] = target: Tyrosine-protein kinase receptor UFO (Homo sapiens) (UniProt P30530); assay: Inhibition of human AXL at 10 uM using EAIYAAPFAKKK as substrate by [gamma-33P]-ATP assay relative to control; summary of the method: as §1
HCC78 = assay: Antiproliferative activity against human HCC78 cells after 2 days by spectrophotometric analysis; assay type: functional; conditions: HCC78, 48 h
[3] = target: T1, Tyrosine-protein kinase receptor UFO (Homo sapiens, UniProt P30530); assay: Inhibition of human AXL using EAIYAAPFAKKK as substrate by [gamma-33P]-ATP assay
T1 sequence (P30530 whole entry): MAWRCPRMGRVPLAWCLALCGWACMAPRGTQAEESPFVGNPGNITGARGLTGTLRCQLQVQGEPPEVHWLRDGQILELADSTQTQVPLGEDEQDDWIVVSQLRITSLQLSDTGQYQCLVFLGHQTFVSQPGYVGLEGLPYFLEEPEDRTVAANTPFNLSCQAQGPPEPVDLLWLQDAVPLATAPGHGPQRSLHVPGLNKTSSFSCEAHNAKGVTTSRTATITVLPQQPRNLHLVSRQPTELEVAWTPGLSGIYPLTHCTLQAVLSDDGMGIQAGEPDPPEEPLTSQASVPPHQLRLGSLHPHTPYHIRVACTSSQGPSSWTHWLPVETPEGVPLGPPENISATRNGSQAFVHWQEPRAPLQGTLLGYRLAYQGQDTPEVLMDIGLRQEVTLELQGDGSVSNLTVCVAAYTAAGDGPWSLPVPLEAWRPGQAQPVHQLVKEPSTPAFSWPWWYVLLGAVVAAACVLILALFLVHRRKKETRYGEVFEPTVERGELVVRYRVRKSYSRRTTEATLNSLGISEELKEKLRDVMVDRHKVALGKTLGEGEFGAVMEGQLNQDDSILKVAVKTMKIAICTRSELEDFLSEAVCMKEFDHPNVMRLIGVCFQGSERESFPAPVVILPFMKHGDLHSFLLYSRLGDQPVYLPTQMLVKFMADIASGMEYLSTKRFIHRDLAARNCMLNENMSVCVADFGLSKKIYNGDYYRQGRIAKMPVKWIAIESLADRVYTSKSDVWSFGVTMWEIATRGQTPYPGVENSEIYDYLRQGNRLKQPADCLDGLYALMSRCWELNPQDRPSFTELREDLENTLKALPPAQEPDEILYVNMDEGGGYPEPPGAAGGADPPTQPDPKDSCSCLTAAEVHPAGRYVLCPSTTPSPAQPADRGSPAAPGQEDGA

[4] = target: Aurora kinase A (Homo sapiens) (UniProt O14965); assay: Inhibition of human AuroraA at 10 uM using [H-LRRASLG] as substrate by [gamma-33P]-ATP assay relative to control; summary of the method: as §1
HeLa = assay: Antiproliferative activity against human HeLa cells after 2 days by spectrophotometric analysis; assay type: functional; conditions: 48 h
Summary of the method: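 Cells from ATCC were kept in RPMI 1640 with 5% FBS. They were exposed to graded concentrations in DMSO/RPMI for 48 h at 37 C under 5% CO2, then fixed with 50% trichloroacetic acid. Cellular protein was read at 540 nm at time zero and at 48 h, with and without compound. TGI (100% growth inhibition) was taken from the concentration-response curve.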

[5] = target: Vascular endothelial growth factor receptor 1 (Homo sapiens) (UniProt P17948); assay: Inhibition of human FLT1 at 10 uM using poly[Glu:Tyr] (4:1) as substrate by [gamma-33P]-ATP assay relative to control; summary of the method: as §1
[6] = target: Ribosomal protein S6 kinase beta-1 (Homo sapiens) (UniProt P23443); assay: Inhibition of human RPS6KB1 at 10 uM using KKRNRTLTK as substrate by [gamma-33P]-ATP assay relative to control
Summary of the method: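 Kinase-panel profiling (50 oncogenic kinases) run by an outside contract service. The test compound was tested at a single concentration of 10 μM. Percent inhibition was calculated as 100 minus % remaining activity.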

[7] = target: Tyrosine-protein kinase JAK1 (Homo sapiens) (UniProt P23458); assay: Inhibition of human JAK1 at 10 uM using poly[Glu:Tyr] (4:1) as substrate by [gamma-33P]-ATP assay relative to control; summary of the method: as §1
[8] = target: T1, Tyrosine-protein kinase receptor UFO; assay: Inhibition of N-terminal His-tagged recombinant human AXL (473 to end amino acids) expressed by baculovirus in Sf9 cells using axltide substrate and ATP by ADP-Glo luminescence assay

Ribosomal protein S6 kinase beta-1 (Homo sapiens), sequence (P23443 whole entry, looked up): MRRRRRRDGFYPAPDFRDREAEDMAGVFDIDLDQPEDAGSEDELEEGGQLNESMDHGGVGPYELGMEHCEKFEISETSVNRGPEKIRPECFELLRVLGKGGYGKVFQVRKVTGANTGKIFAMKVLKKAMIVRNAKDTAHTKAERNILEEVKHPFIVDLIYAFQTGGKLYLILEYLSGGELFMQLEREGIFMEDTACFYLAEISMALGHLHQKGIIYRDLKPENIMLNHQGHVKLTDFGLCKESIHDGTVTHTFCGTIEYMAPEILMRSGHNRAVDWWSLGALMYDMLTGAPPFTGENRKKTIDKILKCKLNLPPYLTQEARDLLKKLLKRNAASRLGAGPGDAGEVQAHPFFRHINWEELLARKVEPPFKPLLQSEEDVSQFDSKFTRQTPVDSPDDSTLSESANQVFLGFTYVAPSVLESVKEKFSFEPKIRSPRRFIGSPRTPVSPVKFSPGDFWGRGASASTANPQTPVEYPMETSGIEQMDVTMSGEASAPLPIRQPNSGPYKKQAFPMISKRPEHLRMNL
Aurora kinase A (Homo sapiens), sequence (O14965 whole entry): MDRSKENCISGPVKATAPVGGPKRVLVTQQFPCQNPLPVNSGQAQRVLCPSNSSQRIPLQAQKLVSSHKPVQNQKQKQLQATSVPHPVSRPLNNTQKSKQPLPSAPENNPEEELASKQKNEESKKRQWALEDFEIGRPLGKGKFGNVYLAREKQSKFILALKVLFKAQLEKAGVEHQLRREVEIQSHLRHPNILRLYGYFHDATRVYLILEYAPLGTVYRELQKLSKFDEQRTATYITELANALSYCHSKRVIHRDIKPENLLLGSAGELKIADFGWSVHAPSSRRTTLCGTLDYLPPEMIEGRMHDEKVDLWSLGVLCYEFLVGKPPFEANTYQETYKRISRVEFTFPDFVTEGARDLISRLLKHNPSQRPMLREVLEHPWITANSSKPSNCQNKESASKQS
Vascular endothelial growth factor receptor 1 (Homo sapiens), sequence (P17948 whole entry): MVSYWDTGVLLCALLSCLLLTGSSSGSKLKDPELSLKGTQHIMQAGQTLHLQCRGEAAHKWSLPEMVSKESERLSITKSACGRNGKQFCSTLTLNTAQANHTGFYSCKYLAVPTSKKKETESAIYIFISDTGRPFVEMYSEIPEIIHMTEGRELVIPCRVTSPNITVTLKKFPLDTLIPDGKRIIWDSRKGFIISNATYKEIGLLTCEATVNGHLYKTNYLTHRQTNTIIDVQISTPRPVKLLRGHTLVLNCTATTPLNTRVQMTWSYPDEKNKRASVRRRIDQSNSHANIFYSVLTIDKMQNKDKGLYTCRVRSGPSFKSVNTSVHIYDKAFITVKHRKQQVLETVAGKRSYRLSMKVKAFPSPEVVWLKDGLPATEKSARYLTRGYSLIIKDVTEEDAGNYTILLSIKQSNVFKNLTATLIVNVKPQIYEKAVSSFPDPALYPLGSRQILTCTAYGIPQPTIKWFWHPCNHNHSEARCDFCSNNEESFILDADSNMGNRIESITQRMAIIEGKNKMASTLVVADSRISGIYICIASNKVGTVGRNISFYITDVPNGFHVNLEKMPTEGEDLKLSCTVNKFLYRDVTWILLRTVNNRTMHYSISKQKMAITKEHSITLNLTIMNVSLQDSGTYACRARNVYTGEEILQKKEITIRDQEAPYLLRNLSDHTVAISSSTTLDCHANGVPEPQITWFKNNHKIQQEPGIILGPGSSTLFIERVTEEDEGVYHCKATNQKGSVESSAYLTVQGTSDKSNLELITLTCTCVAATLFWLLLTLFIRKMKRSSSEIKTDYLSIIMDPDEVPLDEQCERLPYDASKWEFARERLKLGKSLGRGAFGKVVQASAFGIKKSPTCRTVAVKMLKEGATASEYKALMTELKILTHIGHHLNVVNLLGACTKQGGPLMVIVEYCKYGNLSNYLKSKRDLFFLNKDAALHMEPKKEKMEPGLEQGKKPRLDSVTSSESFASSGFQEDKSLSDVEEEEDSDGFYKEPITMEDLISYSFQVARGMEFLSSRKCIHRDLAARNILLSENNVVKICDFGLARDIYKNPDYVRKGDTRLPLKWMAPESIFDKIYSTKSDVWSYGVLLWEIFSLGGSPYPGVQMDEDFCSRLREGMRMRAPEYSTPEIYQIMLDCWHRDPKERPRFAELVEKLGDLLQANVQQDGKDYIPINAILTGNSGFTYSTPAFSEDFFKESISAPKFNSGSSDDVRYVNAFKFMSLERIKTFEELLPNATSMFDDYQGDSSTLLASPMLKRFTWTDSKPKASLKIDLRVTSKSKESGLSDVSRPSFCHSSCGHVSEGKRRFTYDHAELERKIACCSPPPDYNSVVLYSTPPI
Tyrosine-protein kinase JAK1 (Homo sapiens), sequence (P23458 whole entry): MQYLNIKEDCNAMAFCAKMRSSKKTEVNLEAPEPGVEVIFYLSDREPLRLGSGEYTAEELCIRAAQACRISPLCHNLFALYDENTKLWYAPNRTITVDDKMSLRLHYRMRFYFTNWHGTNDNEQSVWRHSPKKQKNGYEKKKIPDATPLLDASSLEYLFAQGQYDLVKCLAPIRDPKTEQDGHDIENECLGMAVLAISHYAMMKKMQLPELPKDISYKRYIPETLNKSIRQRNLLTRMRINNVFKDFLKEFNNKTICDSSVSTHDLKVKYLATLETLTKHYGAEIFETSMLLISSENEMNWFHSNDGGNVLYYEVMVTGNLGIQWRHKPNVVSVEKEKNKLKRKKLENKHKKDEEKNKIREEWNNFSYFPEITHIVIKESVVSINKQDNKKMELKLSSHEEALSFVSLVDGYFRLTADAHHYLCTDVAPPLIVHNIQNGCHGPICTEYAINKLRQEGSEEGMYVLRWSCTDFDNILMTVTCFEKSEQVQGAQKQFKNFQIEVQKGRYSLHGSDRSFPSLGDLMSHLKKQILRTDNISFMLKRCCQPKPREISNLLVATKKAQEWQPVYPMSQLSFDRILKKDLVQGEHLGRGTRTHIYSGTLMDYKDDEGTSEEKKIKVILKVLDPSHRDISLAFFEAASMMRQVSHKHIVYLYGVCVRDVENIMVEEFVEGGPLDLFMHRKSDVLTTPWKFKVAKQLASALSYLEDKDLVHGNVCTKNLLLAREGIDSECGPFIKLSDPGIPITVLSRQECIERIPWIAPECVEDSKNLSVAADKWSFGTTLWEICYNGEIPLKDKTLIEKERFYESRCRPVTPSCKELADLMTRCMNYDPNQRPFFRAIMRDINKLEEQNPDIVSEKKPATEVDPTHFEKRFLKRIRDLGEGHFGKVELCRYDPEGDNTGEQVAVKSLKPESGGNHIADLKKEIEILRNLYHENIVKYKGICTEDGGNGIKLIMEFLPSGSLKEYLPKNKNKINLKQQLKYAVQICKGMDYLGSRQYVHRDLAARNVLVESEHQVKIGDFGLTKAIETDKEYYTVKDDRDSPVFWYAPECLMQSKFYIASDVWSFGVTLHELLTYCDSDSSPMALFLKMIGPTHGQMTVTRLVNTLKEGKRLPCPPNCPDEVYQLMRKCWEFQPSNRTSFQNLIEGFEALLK
Casein kinase I isoform epsilon (Homo sapiens), sequence (P49674 whole entry, looked up, canonical isoform): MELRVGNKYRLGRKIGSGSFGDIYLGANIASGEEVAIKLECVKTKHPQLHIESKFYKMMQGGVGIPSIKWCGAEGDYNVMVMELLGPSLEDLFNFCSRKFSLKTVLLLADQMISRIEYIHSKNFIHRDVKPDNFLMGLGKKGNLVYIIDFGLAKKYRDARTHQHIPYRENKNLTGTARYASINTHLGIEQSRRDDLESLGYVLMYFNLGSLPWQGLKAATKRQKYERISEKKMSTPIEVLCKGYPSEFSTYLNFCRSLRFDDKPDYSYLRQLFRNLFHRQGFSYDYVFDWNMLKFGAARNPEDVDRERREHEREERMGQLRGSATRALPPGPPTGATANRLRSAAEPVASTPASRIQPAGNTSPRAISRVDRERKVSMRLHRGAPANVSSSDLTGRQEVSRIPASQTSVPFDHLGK

Compound: CC(=O)N1CCN(c2ccc(Nc3ncc(C(F)(F)F)c(N4Cc5cccc(N(C)S(C)(=O)=O)c5C4)n3)cc2)CC1
- inhibition [1]: -2.5%
- inhibition [2]: 92.1%
- GI50 (HCC78): 5200 nM
- IC50 [3]: < 0.5 nM
- inhibition [4]: 95.3%
- GI50 (HeLa): 730 nM
- inhibition [5]: 49%
- inhibition [6]: 65.5%
- inhibition [7]: 75.4%
- IC50 [8]: < 0.5 nM
